Common to all, as to type: functional
For experiment [1], the system named is Attelabidae. The experiment is described as follows: Insecticidal activity against Mechoris ursulus assessed as mortality at 1 mg/paper at 25 +/- 1 degC measured after 48 hr by filter paper diffusion method. The procedure, abridged: (§1)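 M. ursulus larvae. Compound in 1 mL acetone applied to a filter paper (50-mm diameter), dried in a hood 2 min, then placed in the bottom of a polyethylene cup with the larvae. Controls got 1 mL acetone. Held at 25 ± 1 °C, 50-60% RH, 16L:8D. Run in triplicate, mean ± SE.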

Experiment [2] relates to Attelabidae. The experiment is described as follows: Insecticidal activity against Mechoris ursulus assessed as mortality at 2.5 mg/paper at 25 +/- 1 degC measured after 48 hr by filter paper diffusion method. The gist of the method:
as §1

The subject of experiment [3] is Attelabidae. The experiment is described as follows: Insecticidal activity against Mechoris ursulus assessed as mortality at 5 mg/paper at 25 +/- 1 degC measured after 48 hr by filter paper diffusion method. The procedure, abridged: as §1

The structures appear in SMILES notation.

As for `O=C/C=C/c1ccccc1` [CINNAMALDEHYDE], the mortality – broadly, the percentage killed – in the experiment with Attelabidae [1] stood at 83.3%; in the experiment on Attelabidae [2], 100%; in the experiment on Attelabidae [3], 100%.
With `O=C(O)/C=C/c1ccccc1` [CINNAMIC ACID], the mortality with Attelabidae [1] is given as 53.3%; with Attelabidae [2], 73.3%; in the experiment with Attelabidae [3] it was 86.7%.
For the compound `OC/C=C/c1ccccc1` [CINNAMIC ALCOHOL], the mortality in the experiment on Attelabidae [3] worked out at 50%.
Turning to `C=CCc1ccc(O)c(OC)c1` [EUGENOL], the mortality in the experiment on Attelabidae [1] is 66.7%; in the experiment with Attelabidae [2], 90%; with Attelabidae [3], 100%.
The corresponding values for `O=Cc1ccccc1O` [SALICYLADEHYDE] are 74.4%, 88.9% and 100%.
